ChEMBL document CHEMBL1811814, “Synthesis and evaluation of indole, pyrazole, chromone and pyrimidine based conjugates for tumor growth inhibitory activities--development of highly efficacious cytotoxic agents” (Eur J Med Chem, 2010)

Tests used:
Format in all cases: functional
Design in all cases: scale not given: the % may be the effect or the level left
HL-60(TB) = assay: Growth inhibition of human HL-60(TB) cells assessed tumor cell growth at 10^-5 M
In short: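 HL-60(TB), part of the 60-line panel, tested at a single concentration of 10^-5 M. The read-out is percent tumor cell growth relative to untreated growth.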

K562 = assay: Growth inhibition of human K562 cells assessed tumor cell growth at 10^-5 M
In short: (§1)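 NCI 60-human-tumor-cell-line panel screen. Each compound was tested at a single concentration of 10^-5 M, and percent growth of tumor cells was recorded for each cell line. Growth inhibition was expressed from these percent-growth values.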

MOLT-4 = assay: Growth inhibition of human MOLT4 cells assessed tumor cell growth at 10^-5 M; in short: as §1
[1] = Growth inhibition of human […] cells assessed tumor cell growth at 10^-5 M; in short: as §1
SR = assay: Growth inhibition of human SR cells assessed tumor cell growth at 10^-5 M
In short: (§2)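 Single-dose screen at 10^-5 M across the 60 human tumor cell line panel, run to NCI standards. The value is the percent growth of each cell line in the presence of compound. Compounds active at this dose moved on to five-concentration testing (10^-4 to 10^-8 M).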

A549 = assay: Growth inhibition of human A549 cells assessed tumor cell growth at 10^-5 M; in short: as §1
EKVX = assay: Growth inhibition of human EKVX cells assessed tumor cell growth at 10^-5 M; in short: as §1
HOP-62 = assay: Growth inhibition of human HOP62 cells assessed tumor cell growth at 10^-5 M; in short: as §1
NCI-H226 = assay: Growth inhibition of human NCI-H226 cells assessed tumor cell growth at 10^-5 M; in short: as §1
NCI-H23 = assay: Growth inhibition of human NCI-H23 cells assessed tumor cell growth at 10^-5 M; in short: as §1
NCI-H322M = assay: Growth inhibition of human NCI-H322M cells assessed tumor cell growth at 10^-5 M; in short: as §1
NCI-H460 = assay: Growth inhibition of human NCI-H460 cells assessed tumor cell growth at 10^-5 M; in short: as §1
NCI-H522 = assay: Growth inhibition of human NCI-H522 cells assessed tumor cell growth at 10^-5 M; in short: as §1
COLO 205 = assay: Growth inhibition of human COLO205 cells assessed tumor cell growth at 10^-5 M; in short: as §1
HCT-116 = assay: Growth inhibition of human HCT116 cells assessed tumor cell growth at 10^-5 M; in short: as §1
HCT-15 = assay: Growth inhibition of human HCT15 cells assessed tumor cell growth at 10^-5 M; in short: as §1
HT-29 = assay: Growth inhibition of human HT-29 cells assessed tumor cell growth at 10^-5 M; in short: as §1
KM12 = assay: Growth inhibition of human KM12 cells assessed tumor cell growth at 10^-5 M; in short: as §1
SW-620 = assay: Growth inhibition of human SW620 cells assessed tumor cell growth at 10^-5 M; in short: as §2
SF-268 = assay: Growth inhibition of human SF268 cells assessed tumor cell growth at 10^-5 M; in short: as §1
SF-295 = assay: Growth inhibition of human SF295 cells assessed tumor cell growth at 10^-5 M; in short: as §1
SF-539 = assay: Growth inhibition of human SF539 cells assessed tumor cell growth at 10^-5 M; in short: as §1
SNB-19 = assay: Growth inhibition of human SNB19 cells assessed tumor cell growth at 10^-5 M; in short: as §2
SNB-75 = assay: Growth inhibition of human SNB75 cells assessed tumor cell growth at 10^-5 M; in short: as §2
U-251 = assay: Growth inhibition of human U251 cells assessed tumor cell growth at 10^-5 M; in short: as §2
LOX IMVI = assay: Growth inhibition of human LOXIMVI cells assessed tumor cell growth at 10^-5 M; in short: as §1
Malme-3M = assay: Growth inhibition of human MALME-3M cells assessed tumor cell growth at 10^-5 M; in short: as §1
M14 = assay: Growth inhibition of human M14 cells assessed tumor cell growth at 10^-5 M; in short: as §1
MDA-MB-435 = assay: Growth inhibition of human MDA-MB-435 cells assessed tumor cell growth at 10^-5 M; in short: as §1
SK-MEL-2 = assay: Growth inhibition of human SK-MEL-2 cells assessed tumor cell growth at 10^-5 M; in short: as §1
SK-MEL-28 = assay: Growth inhibition of human SK-MEL-28 cells assessed tumor cell growth at 10^-5 M; in short: as §1
SK-MEL-5 = assay: Growth inhibition of human SK-MEL-5 cells assessed tumor cell growth at 10^-5 M; in short: as §1
UACC-62 = assay: Growth inhibition of human UACC62 cells assessed tumor cell growth at 10^-5 M; in short: as §2
IGROV-1 = assay: Growth inhibition of human IGROV1 cells assessed tumor cell growth at 10^-5 M; in short: as §1
OVCAR-3 = assay: Growth inhibition of human OVCAR3 cells assessed tumor cell growth at 10^-5 M; in short: as §1
OVCAR-4 = assay: Growth inhibition of human OVCAR4 cells assessed tumor cell growth at 10^-5 M; in short: as §1
OVCAR-5 = assay: Growth inhibition of human OVCAR5 cells assessed tumor cell growth at 10^-5 M; in short: as §1
OVCAR-8 = assay: Growth inhibition of human OVCAR8 cells assessed tumor cell growth at 10^-5 M; in short: as §1
NCI/ADR-RES = assay: Growth inhibition of human NCI/ADR-RES cells assessed tumor cell growth at 10^-5 M; in short: as §1
SK-OV-3 = assay: Growth inhibition of human SKOV3 cells assessed tumor cell growth at 10^-5 M; in short: as §1
786-0 = assay: Growth inhibition of human 786-0 cells assessed tumor cell growth at 10^-5 M; in short: as §1
A498 = assay: Growth inhibition of human A498 cells assessed tumor cell growth at 10^-5 M; in short: as §1
ACHN = assay: Growth inhibition of human ACHN cells assessed tumor cell growth at 10^-5 M; in short: as §1
CAKI-1 = assay: Growth inhibition of human Caki1 cells assessed tumor cell growth at 10^-5 M; in short: as §1
RXF 393 = assay: Growth inhibition of human RXF393 cells assessed tumor cell growth at 10^-5 M; in short: as §1
SN12C = assay: Growth inhibition of human SN12C cells assessed tumor cell growth at 10^-5 M; in short: as §1
TK-10 = assay: Growth inhibition of human TK10 cells assessed tumor cell growth at 10^-5 M; in short: as §2
UO-31 = assay: Growth inhibition of human UO31 cells assessed tumor cell growth at 10^-5 M; in short: as §2
PC-3 = assay: Growth inhibition of human PC3 cells assessed tumor cell growth at 10^-5 M; in short: as §1
DU-145 = assay: Growth inhibition of human DU145 cells assessed tumor cell growth at 10^-5 M; in short: as §1
MCF7 = assay: Growth inhibition of human MCF7 cells assessed tumor cell growth at 10^-5 M; in short: as §1
MDA-MB-231 = assay: Growth inhibition of human MDA-MB-231 cells assessed tumor cell growth at 10^-5 M; in short: as §1
[2] = Growth inhibition of human Hs 578T cells assessed tumor cell growth at 10^-5 M; in short: as §1
T47D = assay: Growth inhibition of human T47D cells assessed tumor cell growth at 10^-5 M; in short: as §2
MDA-MB-468 = assay: Growth inhibition of human MDA-MB-468 cells assessed tumor cell growth at 10^-5 M; in short: as §1

O=C1/C(=C\c2cn(C(=O)c3ccc(Cl)cc3)c3ccccc23)c2ccccc2N1C(=O)c1ccc(Cl)cc1
Activity (HL-60(TB)): 54.1% | Activity (K562): 83.8% | Activity (MOLT-4): 61.5% | Activity [1]: 57.4% | Activity (SR): 56.1% | Activity (A549): 63.2% | Activity (EKVX): 70.7% | Activity (HOP-62): 61.3% | Activity (NCI-H226): 89.4% | Activity (NCI-H23): 83.1% | Activity (NCI-H322M): 98.5% | Activity (NCI-H460): 86% | Activity (NCI-H522): 6% | Activity (COLO 205): 104.7% | Activity (HCT-116): 65.1% | Activity (HCT-15): 65.8% | Activity (HT-29): 70.4% | Activity (KM12): 24.2% | Activity (SW-620): 93.1% | Activity (SF-268): 77.5% | Activity (SF-295): 101.9% | Activity (SF-539): 67.3% | Activity (SNB-19): 98.2% | Activity (SNB-75): 54.4% | Activity (U-251): 74.1% | Activity (LOX IMVI): 67.7% | Activity (Malme-3M): 126% | Activity (M14): 79.1% | Activity (MDA-MB-435): 97.5% | Activity (SK-MEL-2): 49.8% | Activity (SK-MEL-28): 103% | Activity (SK-MEL-5): 74.8% | Activity (UACC-62): 88.9% | Activity (IGROV-1): 80% | Activity (OVCAR-3): 84.2% | Activity (OVCAR-4): 71.9% | Activity (OVCAR-5): 114.7% | Activity (OVCAR-8): 78.6% | Activity (NCI/ADR-RES): 83.4% | Activity (SK-OV-3): 77% | Activity (786-0): 93.7% | Activity (A498): 81% | Activity (ACHN): 63.2% | Activity (CAKI-1): 73.8% | Activity (RXF 393): 83.2% | Activity (SN12C): 80.7% | Activity (TK-10): 55.3% | Activity (UO-31): 64.4% | Activity (PC-3): 65.7% | Activity (DU-145): 85% | Activity (MCF7): 71.1% | Activity (MDA-MB-231): 81.2% | Activity [2]: 80.5% | Activity (T47D): 61.7% | Activity (MDA-MB-468): 51.7%
